Reference: ChEMBL document CHEMBL1128731, “Furanfurin and thiophenfurin: two novel tiazofurin analogues. Synthesis, structure, antitumor activity, and interactions with inosine monophosphate dehydrogenase” (J Med Chem, 1995)
pIC50: −log10 of the molar value.

Experiments:
Mus musculus [1] = experiment: Compound was tested for ratio of survival time of treated to control mice x100 at 400 mg/kg dose; assay type: functional
How it was run: (§1)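 Female BD2F1 mice (8 weeks old, 20–22 g), eight per group, injected ip with 10^5 L1210 leukemia cells on day 0. Starting 24 h later, drug dissolved in 0.9% NaCl given ip once daily for 9 consecutive days. % T/C = survival time of treated/control mice × 100. Body weight change tracked from start to end of treatment.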

K562 [2] = experiment: Compound was tested for its effect on GMP ribonucleotide levels of K562 cell at 100 uM concentration; assay type: functional, Homo sapiens
How it was run: (§2)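 K562 cells (1×10^7) were treated with saline or agent for 2 h at 37 °C, harvested by centrifugation and washed with cold saline. They were extracted with cold 10% trichloroacetic acid, neutralized with 0.5 M tri-n-octylamine in freon, and analyzed by HPLC. Levels are in nmol/g and expressed as % of saline control. Significance was set at p < 0.05.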

K562 [3] = experiment: Formation of NAD analogue by compound at 100 uM concentration against human myelogenous leukemia K562; assay type: functional
How it was run: (§3)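 K562 cells (1×10^7/10 mL) were labeled with 185 nM [2,8-3H]adenosine for 1 h at 37 °C, then given saline or analogue for 2 h. Cells were pelleted, washed with PBS and extracted in cold 10% trichloroacetic acid. Extracts were neutralized with 0.5 M tri-n-octylamine in freon and run on SAX HPLC with ammonium phosphate buffer. Results are pmol NAD analogue per 10^9 cells.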

[4] = IC90 ratio against bone marrow samples to HL-60; assay type: functional
How it was run: (§4)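 Antiproliferative assay scoring [125I]-5-iodo-2'-deoxyuridine incorporation into DNA after 72 h drug–cell contact. Run on normal human bone marrow from five donors and in three assays on HL-60. Ratio is antilog(mean log IC50 or IC90) on bone marrow over the same on HL-60. Range limits are antilog(mean log IC50 ± 2SD).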

Homo sapiens = species: Homo sapiens; experiment: Inhibitory concentration range against human bone marrow; assay type: functional; how it was run: as §4
K562 [5] = experiment: Compound was tested for its effect on AMP ribonucleotide levels of K562 cell at 50 uM concentration; assay type: functional, Homo sapiens; how it was run: as §2
K562 [6] = experiment: Compound was tested for its effect on GDP ribonucleotide levels of K562 cell at 10 uM concentration; assay type: functional, Homo sapiens; how it was run: as §2
K562 [7] = experiment: Compound was tested for its effect on IMPDH activity against K562 cells at 50 uM concentration; assay type: functional, Homo sapiens
How it was run: (§5)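 Log-phase K562 cells (1×10^6/mL) were exposed to saline or agent for 2 h at 37 °C, washed and lysed (Tris-HCl pH 7.4, NaCl, MgCl2, 0.5% NP-40, aprotinin). The cleared supernatant was incubated 30 min at 37 °C with 286 μM [2,8-3H]IMP and 1 mM NAD. Tritium release was counted by scintillation. Activity is nmol XMP/h/mg protein, also given as % of control.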

K562 [8] = experiment: Compound was tested for its effect on GTP ribonucleotide levels of K562 cell at 100 uM concentration; assay type: functional, Homo sapiens; how it was run: as §2
HL-60 [9] = experiment: (§6) Inhibitory concentration against human HL-60 cell line(activity expressed as range); assay type: functional, cell-based; how it was run: as §4
K562 [10] = experiment: Compound was tested for its effect on UMP ribonucleotide levels of K562 cell at 10 uM concentration; assay type: functional, Homo sapiens; how it was run: as §2
K562 [11] = experiment: Compound was tested for its effect on ADP ribonucleotide levels of K562 cell at 50 uM concentration; assay type: functional, Homo sapiens; how it was run: as §2
K562 [12] = experiment: Compound was tested for its effect on NAD ribonucleotide levels of K562 cell at 10 uM concentration; assay type: functional, Homo sapiens; how it was run: as §2
K562 [13] = experiment: Compound was tested for its effect on UDP ribonucleotide levels of K562 cell at 100 uM concentration; assay type: functional, Homo sapiens; how it was run: as §2
Mus musculus [14] = experiment: Compound was tested for ratio of survival time of treated to control mice x100 at 25 mg/kg dose; assay type: functional; how it was run: as §1
LoVo = experiment: Inhibitory concentration against LoVo human colon adenocarcinoma cell lines; assay type: functional, cell-based
How it was run: (§7)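 Cells in log phase plated with a range of drug concentrations (B16 5×10^3 cells/well; P388, L1210, LLC 10^4 cells/well; HL-60, K562, LoVo 2.5×10^5 cells/well). Growth read by modified MTT after 72 h drug contact at 37 °C. IC50 taken as the concentration reducing optical absorption by 50%, from Chou regression analysis. Maximum concentration tested 200 μM.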

K562 [15] = experiment: Compound was tested for its effect on CDP ribonucleotide levels of K562 cell at 10 uM concentration; assay type: functional, Homo sapiens; how it was run: as §2
K562 [16] = experiment: Compound was tested for its effect on GMP ribonucleotide levels of K562 cell at 50 uM concentration; assay type: functional, Homo sapiens; how it was run: as §2
L1210 = experiment: Inhibitory concentration against L1210 murine lymphocytic leukemia; assay type: functional, cell-based; conditions: Mus musculus; how it was run: as §7
K562 [17] = experiment: Compound was tested for its effect on CTP ribonucleotide levels of K562 cell at 100 uM concentration; assay type: functional, Homo sapiens; how it was run: as §2
K562 [18] = experiment: Compound was tested for its effect on GMP ribonucleotide levels of K562 cell at 10 uM concentration; assay type: functional, Homo sapiens; how it was run: as §2
K562 [19] = experiment: Compound was tested for its effect on ATP ribonucleotide levels of K562 cell at 10 uM concentration; assay type: functional, Homo sapiens; how it was run: as §2
[20] = system: Lewis lung carcinoma cell line; experiment: Inhibitory concentration against LLC Lewis lung carcinoma; assay type: functional, cell-based; conditions: Mus musculus; how it was run: as §7
P388 = experiment: Inhibitory concentration against P388 murine lymphocytic leukemia cell lines; assay type: functional, cell-based; conditions: Mus musculus; how it was run: as §7
K562 [21] = experiment: Compound was tested for its effect on IMPDH activity against K562 cells at 10 uM concentration; assay type: functional, Homo sapiens; how it was run: as §5
K562 [22] = experiment: Compound was tested for its effect on CTP ribonucleotide levels of K562 cell at 50 uM concentration; assay type: functional, Homo sapiens; how it was run: as §2
K562 [23] = experiment: Compound was tested for its effect on GTP ribonucleotide levels of K562 cell at 50 uM concentration; assay type: functional, Homo sapiens; how it was run: as §2
K562 [24] = experiment: Compound was tested for its effect on IMP ribonucleotide levels of K562 cell at 10 uM concentration; assay type: functional, Homo sapiens; how it was run: as §2
K562 [25] = experiment: Compound was tested for its effect on UTP ribonucleotide levels of K562 cell at 100 uM concentration; assay type: functional, Homo sapiens; how it was run: as §2
HL-60 [26] = experiment: as §6; assay type: functional; how it was run: as §4
K562 [27] = experiment: Compound was tested for its effect on UDP ribonucleotide levels of K562 cell at 50 uM concentration; assay type: functional, Homo sapiens; how it was run: as §2
[28] = Ratio of IC50 against HL-60; assay type: functional; how it was run: as §4
K562 [29] = experiment: compound was tested for its effect on IMPDH activity against K562 cells at 100 uM concentration; assay type: functional, Homo sapiens
How it was run: (§8)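 K562 cells (1×10^6/mL, log phase) exposed 2 h at 37 °C to 10, 50 or 100 μM drug, or to saline. Cells washed and lysed in Tris-HCl pH 7.4/NaCl/MgCl2/NP-40/aprotinin, and the 13000g supernatant used as enzyme. Enzyme incubated 30 min at 37 °C with 286 μM [2,8-3H]IMP and 1 mM NAD. Tritium release counted; activity in nmol XMP/h/mg protein, as % of saline control.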

K562 [30] = experiment: compound was tested for its effect on IMPDH activity against K562 cells at 10 uM concentration; assay type: functional, Homo sapiens; how it was run: as §8
Mus musculus [31] = experiment: Average weight change of mice from onset to termination of drug treatment at 25 mg/kg dose; assay type: functional
How it was run: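 Female BD2F1 mice (8 weeks, 20–22 g), eight per group, injected ip with 10^5 L1210 cells on day 0. From 24 h later, drug in 0.9% NaCl was given ip once daily for 9 days. Body weight change was averaged from onset to termination of treatment. Early deaths from toxicity were recorded.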

K562 [32] = experiment: Formation of NAD analogue by compound at 50 uM concentration against human myelogenous leukemia K562; assay type: functional; how it was run: as §3

## NC(=O)c1csc([C@@H]2O[C@H](CO)[C@@H](O)[C@H]2O)c1
Mus musculus [1]
  T/C: <100%
K562 [2]
  Control: 80%
K562 [3]
  Formation: 886 pmol/10^9 cells
[4]
  Ratio: >10
Homo sapiens
  IC90: >128 µM
K562 [5]
  Control: 140%
K562 [6]
  Control: 97%
K562 [7]
  Activity: 1.85
K562 [8]
  Control: 58%
HL-60 [9]
  pIC50: 5.62
K562 [10]
  Control: 110%
K562 [11]
  Control: 114%
K562 [12]
  Control: 81%
K562 [13]
  Control: 131%
Mus musculus [14]
  T/C: 168%
LoVo
  pIC50: 3.99
K562 [15]
  Control: 84%
K562 [16]
  Control: 90%
L1210
  pIC50: 5.12
K562 [17]
  Control: 32%
K562 [18]
  Control: 98%
K562 [19]
  Control: 92%
[20]
  pIC50: 4.95
P388
  pIC50: 5.49
K562 [21]
  Activity: 2.8
K562 [22]
  Control: 32%
K562 [23]
  Control: 58%
K562 [24]
  Control: 314%
K562 [25]
  Control: 87%
HL-60 [26]
  IC90: 8.3 µM
K562 [27]
  Control: 134%
[28]
  Ratio: 5.9
K562 [29]
  Control: 22%
K562 [30]
  Control: 56%
Mus musculus [31]
  Change: -9.8%
K562 [32]
  Formation: 505 pmol/10^9 cells
